XiGFP reactiv: X-chromosome reactivation activator; AID 743238; XiGFP mouse fibroblasts, % GFP-positive cells imaging, 3 d; cells co-treated with 5-aza-dC sensitizer; scaled so ellipticine positive control = 100%; activation, % at 7.58 µM; 360,000 tested, 0.055% active;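 active = mean normalized replicate activation at least 10% and every replicate at or above 10%; inconclusive = only one of the two criteria met; inactive = mean below 10% and not all replicates reach 10%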;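 note: 0% = median of on-plate neutral control wells and 100% = ellipticine 6 µM median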
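System: SV40-immortalized XiGFP fibroblast cells, line 68-5-11 / Incubation: 3-day compound exposure, then 15 min fixation at room temperature / Compound: single concentration per compound, delivered by pin transfer / Buffer or medium: DMEM plus 5-aza-dC sensitizer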
LGR2 inh: blocks bursicon-induced cAMP signaling via Drosophila LGR2. HEK293 LGR2, CRE-luciferase, bursicon-stimulated, 4 h. 380,000 tested, 0.35% active. AID 720647. inhibition, % at 9.99 µM;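 active = drop in luminescence signal, shown as inhibition above about 50% in the replicate tests, limit read from the data, passing the limit was not always enough; inconclusive = probably only some replicates passing the limit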;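 note: agonist challenge used bursicon conditioned medium at about half maximal strength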
EWS-Fli block: inhibitors of EWS/Fli oncoprotein transcriptional activity | A673 NR0B1-luciferase reporter, viability-normalised | inhibition, % at 12.6 µM | 350,000 tested, 0.67% active | AID 651661;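 active = mean inhibition of at least 50% after viability correction, with every replicate also passing that limit; inconclusive = mean reaches 50% but only one of two replicates passes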;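 note: firefly luciferase signal divided by Alamar Blue viability fluorescence both relative to DMSO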
TROY signal inh: blocks TROY-dependent signaling in reporter cells; Q293 LMP1-TROYcd NF-kB luciferase reporter, 4 h; inhibition, % at 10 µM; 360,000 tested, 0.98% active;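 active = compounds whose plate-normalised and pattern-corrected inhibition of the luciferase reporter signal at the single screening dose is 50% or more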
FN deposition inh: fibronectin deposition inhibition; AID 743247; inhibition, % at 12.6 µM; 350,000 tested, 0.086% active; AH1F fibroblasts, Alexa488-fibronectin deposition fluorescence, overnight;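 active = mean inhibition across replicates of 30% or more, regardless of how many single replicates reach that level; inconclusive = mean under 30% yet at least half of replicates reach 30%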;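 note: positive control wells lacked labelled fibronectin entirely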
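Material: AH1F fibroblast monolayer depositing Alexa488-labelled fibronectin into matrix | Input: 10000 AH1F cells/well | Medium: DMEM plus 2% serum, read in PBS | Reagent: Alexa488-fibronectin, 24 nM final in well | Compound dosing: One dose per compound, pinned | Schedule: 1 h adhesion, overnight exposure | Measured by: Fluorescence at 485 nm excitation, 525 nm emission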
TWEAK Fn14 block: inhibitors of TWEAK-Fn14 interaction signaling. TWEAK-stimulated Fn14 reporter cells, luciferase luminescence, 8 h. inhibition, % at 10 µM. 360,000 tested, 2% active; in the data active = inhibition above about 50%
* hit, by the source's call; ! = not confirmed by another sample. In the library only some 2.3% were active in any assay of this set; here they are far more common.

How did O=C(C[C@H]1C[C@H]2c3cc(NC(=O)c4ccc5c(c4)OCO5)ccc3O[C@H]2[C@H](CO)O1)NCCc1ccccc1 do in these assays?
XiGFP reactiv: -0.1; LGR2 inh: 0.7; EWS-Fli block: -0.2

What do the screens show for `O=C(CSc1nnc(-c2ccc(F)cc2)c2ccccc12)Nc1cccc(Cl)c1`?
XiGFP reactiv: 0.0; LGR2 inh: 8.2; EWS-Fli block: 1.1; TROY signal inh: 7.0; FN deposition inh: -10.8; TWEAK Fn14 block: 9.2

Results for CCOc1ccc(C(=O)O/N=C(\N)c2ccccn2)cc1 ?
XiGFP reactiv: -0.1; LGR2 inh: 102.5*; EWS-Fli block: 80.6*; TROY signal inh: 86.5*; FN deposition inh: -0.3; TWEAK Fn14 block: 103.4*

What do the screens show for `COc1ccc(N(C)S(=O)(=O)c2cccc(C(=O)OCC(=O)c3c(N)n(C)c(=O)n(C)c3=O)c2)cc1`?
XiGFP reactiv: 0.1; LGR2 inh: 32.6; EWS-Fli block: 1.4; TROY signal inh: 64.9*; FN deposition inh: -4.2; TWEAK Fn14 block: 70.7*

How did CCOC(=O)c1c(C)[nH]c(C(=O)COC(=O)CCSc2ccccc2)c1C do in these assays?
XiGFP reactiv: 0.5; LGR2 inh: -76.9; EWS-Fli block: -7.1; TROY signal inh: 5.4; TWEAK Fn14 block: -46.7

Results for N/C(=N\c1nc(CSc2nc3ccccc3s2)cc(=O)[nH]1)Nc1ccc(F)cc1 ?
XiGFP reactiv: 34.9*; LGR2 inh: 2.1; EWS-Fli block: 14.7; TROY signal inh: 31.9; FN deposition inh: -4.0; TWEAK Fn14 block: -3.7

What do the screens show for `Oc1ccc(C[C@H]2CN([C@@H](Cc3ccc(O)cc3)CN3CCC[C@@H]3CN3C(=S)NC[C@@H]3Cc3ccccc3)C(=S)N2CCc2ccccc2)cc1`?
XiGFP reactiv: 0.0; LGR2 inh: 22.8; EWS-Fli block: 31.2; TROY signal inh: 19.1; FN deposition inh: -4.9; TWEAK Fn14 block: 11.3

What do the screens show for `Cc1c(C(=O)N2CCN(c3ccccn3)CC2)sc2ncnc(N3CCN(c4ccccc4)CC3)c12`?
TROY signal inh: 2.8; TWEAK Fn14 block: 8.2

What do the screens show for `N#CC(c1ccccc1)c1ccc2c(C(F)(F)F)cc(C(F)(F)F)nc2n1` (stereo unspecified)?
TROY signal inh: 59.1*; TWEAK Fn14 block: 53.2*

Results for COc1cc2c3nnc(-c4ccc(F)cc4)c-3cn(Cc3ccc(F)cc3)c2cc1OC ?
XiGFP reactiv: 2.9; LGR2 inh: -21.8; EWS-Fli block: 35.1; TROY signal inh: -60.3; FN deposition inh: -4.2; TWEAK Fn14 block: -229.3

Results for c1ccc(CSc2ncnc3sccc23)cc1 ?
XiGFP reactiv: 0.3; LGR2 inh: -14.6; EWS-Fli block: -15.7; TROY signal inh: 1.1; FN deposition inh: 0.1; TWEAK Fn14 block: 4.8

What do the screens show for `Cc1ccccc1-c1ccc(C2[C@@H]3CN(C(=O)Cc4ccccc4)C[C@H]2N3)cc1` (stereo partly specified)?
XiGFP reactiv: 0.0; LGR2 inh: 13.6; EWS-Fli block: 55.8*!; FN deposition inh: -2.8

How did CCCOC(=O)c1ccc(Oc2cn[nH]c2-c2ccc(O)cc2O)cc1 do in these assays?
LGR2 inh: 7.2; EWS-Fli block: 0.7; TROY signal inh: 50.1*; FN deposition inh: 0.7; TWEAK Fn14 block: -1.6

What do the screens show for `Cc1ccc(CSc2nnc(SCC(=O)N/N=C/c3ccc(C(=O)O)cc3)s2)cc1`?
XiGFP reactiv: 0.0; LGR2 inh: 66.9*; EWS-Fli block: 60.4*; TROY signal inh: 14.7; FN deposition inh: 0.4; TWEAK Fn14 block: 69.4*

What do the screens show for `Cc1csc(NC(=O)CSc2nnc(-c3ccc(Cl)cc3)n2N)n1`?
LGR2 inh: -7.8; TROY signal inh: -12.0; FN deposition inh: -2.2; TWEAK Fn14 block: 2.1

How did Cn1c(N)c(C(=O)COC(=O)c2cc(S(=O)(=O)N3CCOCC3)ccc2F)c(=O)n(C)c1=O do in these assays?
XiGFP reactiv: 0.2; LGR2 inh: -8.3; EWS-Fli block: 67.0*; TROY signal inh: 35.5; FN deposition inh: 9.6; TWEAK Fn14 block: -15.7

How did CCCSc1nc(N2CCOCC2)c2c(c1C#N)CCCC2 do in these assays?
TROY signal inh: 4.5; FN deposition inh: -21.3; TWEAK Fn14 block: 9.1

Results for CO[C@@H]1CN(C)C(=O)c2cc(NC(=O)NC(C)C)ccc2OC[C@H](C)N(Cc2cncnc2)C[C@H]1C ?
XiGFP reactiv: -0.4; LGR2 inh: -3.6; EWS-Fli block: -3.1; FN deposition inh: -10.7

What do the screens show for `COc1ccc(-c2cc3ccc(F)cc3cn2)cc1`?
XiGFP reactiv: 0.0; LGR2 inh: 62.8*; EWS-Fli block: 2.4; TROY signal inh: -15.3; FN deposition inh: -3.2; TWEAK Fn14 block: 50.3*

How did O=c1c2c3c(sc2nc(NCCO)n1CCc1ccccc1)CCCCC3 do in these assays?
XiGFP reactiv: 0.1; LGR2 inh: -27.6; TROY signal inh: 5.3; FN deposition inh: 2.3; TWEAK Fn14 block: -9.4

Results for CO[C@@H]1CN(C)C(=O)c2ccc(NC(=O)c3cnccn3)cc2OC[C@@H](C)N(C(=O)C2CC2)C[C@@H]1C ?
XiGFP reactiv: 0.5; LGR2 inh: 10.4; EWS-Fli block: -2.3

Results for CN(C)C(=O)c1ccc(-c2ccc3c(c2)[C@@H]2[C@@H](CCN2C(=O)c2ccc(F)cc2)[C@H](CO)N3C)cc1 ?
XiGFP reactiv: 0.1; LGR2 inh: -6.2; EWS-Fli block: 0.7; FN deposition inh: 30.9*

Results for CCOC(=O)c1ccc(NC(=O)CN2CCN(C(=O)C3CCCO3)CC2)cc1 (stereo unspecified) ?
XiGFP reactiv: 0.0; LGR2 inh: 10.5; TROY signal inh: 4.4; TWEAK Fn14 block: -6.2

What do the screens show for `COc1ccc(CN(C)C[C@@H]2OCCCC[C@@H](C)Oc3ccc(NS(=O)(=O)c4cccs4)cc3C(=O)N([C@@H](C)CO)C[C@H]2C)cc1`?
XiGFP reactiv: 0.2; LGR2 inh: -15.5; EWS-Fli block: 10.4

How did O=C(Nc1ccc(NC(=O)C2CCCCC2)cn1)c1ccco1 do in these assays?
TROY signal inh: 30.1; TWEAK Fn14 block: 75.2*

Results for N#Cc1cnn(CC2CCCCC2)c1N ?
TWEAK Fn14 block: 60.6*

What do the screens show for `CO[C@@H](CN(C)S(=O)(=O)c1cn(C)cn1)[C@@H](C)CN(C(=O)Nc1ccc(F)cc1)[C@H](C)CO`?
XiGFP reactiv: 0.0; LGR2 inh: -5.4; EWS-Fli block: -15.6; FN deposition inh: 5.9

How did COc1cc(-c2c(-c3cc(OC)c(OC)c(OC)c3)noc2C)ccc1F do in these assays?
XiGFP reactiv: 0.2; LGR2 inh: -27.8; EWS-Fli block: 65.8*; FN deposition inh: -0.3
